One molecule from ChEMBL document CHEMBL3763060, “Synthesis and evaluation of analogs of the phenylpyridazinone NPD-001 as potent trypanosomal TbrPDEB1 phosphodiesterase inhibitors and in vitro trypanocidals” (Bioorg Med Chem, 2016) can be followed below.

Series [1] can be described thus: Inhibition of full length human recombinant PDE3A1 using [3H]-cAMP as substrate by scintillation proximity assay.
In series [2] the target is 3',5'-cyclic-AMP phosphodiesterase 4D (Homo sapiens, UniProt Q08499). The experiment in a line: Inhibition of full length human recombinant PDE4D3 using [3H]-cAMP as substrate by scintillation proximity assay.
Series [3] deals with T1, 3',5'-cyclic-AMP phosphodiesterase 4B (Homo sapiens, UniProt Q07343). The experiment in a line: Inhibition of full length human recombinant PDE4B1 using [3H]-cAMP as substrate by scintillation proximity assay.
T1 sequence (Q07343 whole entry): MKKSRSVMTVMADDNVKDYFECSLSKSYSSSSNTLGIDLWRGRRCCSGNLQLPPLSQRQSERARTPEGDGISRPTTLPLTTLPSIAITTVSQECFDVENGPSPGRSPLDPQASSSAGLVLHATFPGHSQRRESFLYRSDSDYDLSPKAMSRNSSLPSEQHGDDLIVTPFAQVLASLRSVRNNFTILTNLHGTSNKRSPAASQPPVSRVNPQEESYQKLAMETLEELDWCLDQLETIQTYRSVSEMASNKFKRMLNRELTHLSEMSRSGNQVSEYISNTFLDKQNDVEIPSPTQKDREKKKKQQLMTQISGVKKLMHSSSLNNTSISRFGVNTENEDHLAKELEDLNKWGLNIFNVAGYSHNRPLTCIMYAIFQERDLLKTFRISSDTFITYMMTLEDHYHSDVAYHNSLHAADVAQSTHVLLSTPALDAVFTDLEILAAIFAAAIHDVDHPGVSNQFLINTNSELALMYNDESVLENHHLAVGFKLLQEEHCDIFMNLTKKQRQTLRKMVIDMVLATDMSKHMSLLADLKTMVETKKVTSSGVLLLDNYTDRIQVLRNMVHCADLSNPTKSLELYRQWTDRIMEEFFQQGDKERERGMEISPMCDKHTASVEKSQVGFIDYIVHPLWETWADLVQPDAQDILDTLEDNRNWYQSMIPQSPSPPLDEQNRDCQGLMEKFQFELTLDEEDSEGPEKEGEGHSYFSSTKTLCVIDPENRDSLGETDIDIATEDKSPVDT
Series [4] can be described thus: Inhibition of Trypanosoma brucei PDEB2 using [3H]-cAMP as substrate after 15 mins by scintillation proximity assay.
The target in series [5] is cGMP-specific 3',5'-cyclic phosphodiesterase (Homo sapiens, UniProt O76074). Put plainly: Inhibition of full length human recombinant PDE5A1 using [3H]-cGMP as substrate by scintillation proximity assay. In short, it runs like this:
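Radiolabelled cGMP substrate at 0.5 (final assay level). Scintillation proximity read-out of the full-length recombinant enzyme's hydrolytic activity, run in the presence of test compounds.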

Series [6] can be described thus: Solubility of compound in 0.05 M phosphate buffer at pH 7.4. The class given is physicochemical.
Series [7] concerns the target Dual 3',5'-cyclic-AMP and -GMP phosphodiesterase 11A (Homo sapiens, UniProt Q9HCR9). The experiment in a line: Inhibition of full length human recombinant PDE11A4 using [3H]-cAMP as substrate by scintillation proximity assay.
Series [8] has as its target cGMP-dependent 3',5'-cyclic phosphodiesterase (Homo sapiens, UniProt O00408). The experiment in a line: Inhibition of full length human recombinant PDE2A3 using [3H]-cAMP as substrate by scintillation proximity assay.
In series [9] the target is High affinity 3',5'-cyclic-AMP phosphodiesterase 7A (Homo sapiens, UniProt Q13946). The experiment in a line: Inhibition of full length human recombinant PDE7A1 using [3H]-cAMP as substrate by scintillation proximity assay.
Series [10] relates to Trypanosoma brucei. Put plainly: Antitrypanosomal activity against Trypanosoma brucei assessed as inhibition of parasite growth after 48 hrs by resazurin assay. Format: functional, organism-based.
Series [11] concerns the target High affinity cAMP-specific and IBMX-insensitive 3',5'-cyclic phosphodiesterase 8B (Homo sapiens, UniProt O95263). The experiment in a line: Inhibition of full length human recombinant PDE8B using [3H]-cAMP as substrate by scintillation proximity assay.
Series [12] is described as follows: Cytotoxicity against human MRC5 cells assessed as growth inhibition. The class given is cell-based. In a few lines:
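MRC-5 fibroblasts were grown at 37 °C and 5% CO₂ in Hirumi-9 medium with 10% FCS. Compounds came from 20 mM DMSO stocks, serially pre-diluted 2- or 4-fold in DMSO, then in demineralized water; final DMSO was <1%. Results were reported as −logCC₅₀ with n = 2.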

For series [13], the target named is cAMP and cAMP-inhibited cGMP 3',5'-cyclic phosphodiesterase 10A (Homo sapiens, UniProt Q9Y233). Put plainly: Inhibition of full length human recombinant PDE10A using [3H]-cAMP as substrate by scintillation proximity assay.
Chain of cAMP and cAMP-inhibited cGMP 3',5'-cyclic phosphodiesterase 10A (Q9Y233 whole entry): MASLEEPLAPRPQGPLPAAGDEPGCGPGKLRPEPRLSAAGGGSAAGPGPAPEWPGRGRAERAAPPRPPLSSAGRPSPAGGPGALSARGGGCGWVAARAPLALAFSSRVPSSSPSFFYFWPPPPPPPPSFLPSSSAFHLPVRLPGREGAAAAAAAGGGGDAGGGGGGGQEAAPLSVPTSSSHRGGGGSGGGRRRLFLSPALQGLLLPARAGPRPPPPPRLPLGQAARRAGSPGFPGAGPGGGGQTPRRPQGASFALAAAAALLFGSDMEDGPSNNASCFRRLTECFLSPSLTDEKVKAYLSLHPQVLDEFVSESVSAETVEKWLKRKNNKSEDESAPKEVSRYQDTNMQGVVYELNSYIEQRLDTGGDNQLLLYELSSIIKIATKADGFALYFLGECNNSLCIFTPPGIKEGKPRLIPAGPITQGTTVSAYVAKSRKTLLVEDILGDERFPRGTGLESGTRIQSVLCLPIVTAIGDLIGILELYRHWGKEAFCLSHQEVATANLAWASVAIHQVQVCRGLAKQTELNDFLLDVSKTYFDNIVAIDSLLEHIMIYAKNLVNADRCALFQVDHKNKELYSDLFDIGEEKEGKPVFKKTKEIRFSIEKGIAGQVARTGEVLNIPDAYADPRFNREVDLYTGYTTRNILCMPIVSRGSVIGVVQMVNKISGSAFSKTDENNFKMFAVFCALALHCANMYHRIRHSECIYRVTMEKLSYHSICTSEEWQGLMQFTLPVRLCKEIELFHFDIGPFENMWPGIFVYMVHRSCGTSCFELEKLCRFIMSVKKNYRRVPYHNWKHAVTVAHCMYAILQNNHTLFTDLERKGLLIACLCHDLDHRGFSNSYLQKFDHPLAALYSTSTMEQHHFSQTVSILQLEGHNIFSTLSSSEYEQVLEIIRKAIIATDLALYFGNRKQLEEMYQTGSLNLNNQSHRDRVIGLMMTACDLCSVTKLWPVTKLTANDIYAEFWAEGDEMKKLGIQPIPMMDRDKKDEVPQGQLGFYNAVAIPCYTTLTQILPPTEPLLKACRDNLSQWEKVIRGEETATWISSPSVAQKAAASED
Series [14] concerns the target T1, 3',5'-cyclic-AMP phosphodiesterase 4B. The experiment in a line: Inhibition of full length human recombinant PDE4B2 using [3H]-cAMP as substrate by scintillation proximity assay.
The target of series [15] is High affinity cGMP-specific 3',5'-cyclic phosphodiesterase 9A (Homo sapiens, UniProt O76083). The experiment in a line: Inhibition of full length human recombinant PDE9A3 using [3H]-cAMP as substrate by scintillation proximity assay.
Chain of High affinity cGMP-specific 3',5'-cyclic phosphodiesterase 9A (O76083 whole entry): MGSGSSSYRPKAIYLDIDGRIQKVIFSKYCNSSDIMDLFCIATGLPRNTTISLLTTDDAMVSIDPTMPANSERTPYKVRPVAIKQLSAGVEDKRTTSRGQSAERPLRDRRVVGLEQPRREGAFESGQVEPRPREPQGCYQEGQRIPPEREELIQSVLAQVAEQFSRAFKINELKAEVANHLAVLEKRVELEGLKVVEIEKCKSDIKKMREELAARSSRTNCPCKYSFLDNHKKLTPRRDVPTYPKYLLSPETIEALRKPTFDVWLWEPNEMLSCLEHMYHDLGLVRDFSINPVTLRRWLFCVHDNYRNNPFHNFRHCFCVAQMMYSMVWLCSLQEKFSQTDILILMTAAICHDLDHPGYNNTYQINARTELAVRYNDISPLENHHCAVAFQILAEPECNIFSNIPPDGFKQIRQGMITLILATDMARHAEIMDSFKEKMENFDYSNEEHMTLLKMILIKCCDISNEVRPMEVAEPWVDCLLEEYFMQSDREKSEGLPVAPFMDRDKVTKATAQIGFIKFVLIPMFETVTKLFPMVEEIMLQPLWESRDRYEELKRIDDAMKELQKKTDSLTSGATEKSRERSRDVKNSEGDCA
Series [16] has as its system Trypanosoma brucei brucei. Put plainly: Antitrypanosomal activity against suramin-sensitive Trypanosoma brucei brucei Squib427 assessed as inhibition of parasite growth. Format: functional, organism-based. In short, it runs like this: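 Bloodstream-form trypomastigotes of Squib-427 were grown at 37 °C and 5% CO₂ in Hirumi-9 medium with 10% FCS. Compounds came from 20 mM DMSO stocks, pre-diluted 2- or 4-fold serially in DMSO, then diluted in demineralized water; final DMSO was <1%. Results were reported as −logEC₅₀ with n = 2.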

In series [17] the target is Dual specificity calcium/calmodulin-dependent 3',5'-cyclic nucleotide phosphodiesterase 1B (Homo sapiens, UniProt Q01064). Put plainly: Inhibition of full length human recombinant PDE1B1 using [3H]-cAMP as substrate by scintillation proximity assay.
Chain of Dual specificity calcium/calmodulin-dependent 3',5'-cyclic nucleotide phosphodiesterase 1B (Q01064 whole entry): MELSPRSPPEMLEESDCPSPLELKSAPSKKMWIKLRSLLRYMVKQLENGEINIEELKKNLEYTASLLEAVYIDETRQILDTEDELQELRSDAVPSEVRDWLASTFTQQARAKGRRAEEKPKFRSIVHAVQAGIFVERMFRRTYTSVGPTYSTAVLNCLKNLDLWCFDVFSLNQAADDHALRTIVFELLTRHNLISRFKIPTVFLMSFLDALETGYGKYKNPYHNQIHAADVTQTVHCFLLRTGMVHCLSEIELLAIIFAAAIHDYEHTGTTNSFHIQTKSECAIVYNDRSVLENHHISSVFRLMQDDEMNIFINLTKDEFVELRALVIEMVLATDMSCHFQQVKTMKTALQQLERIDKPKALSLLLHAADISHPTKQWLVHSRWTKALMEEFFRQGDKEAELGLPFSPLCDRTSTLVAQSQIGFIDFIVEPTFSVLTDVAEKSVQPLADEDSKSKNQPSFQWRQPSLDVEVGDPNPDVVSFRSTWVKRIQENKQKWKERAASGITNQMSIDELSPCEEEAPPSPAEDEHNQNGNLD

SMILES strings stand for the structures. Converted amounts (≈) assume the structure as drawn.

Chain of High affinity cAMP-specific and IBMX-insensitive 3',5'-cyclic phosphodiesterase 8B (O95263 whole entry): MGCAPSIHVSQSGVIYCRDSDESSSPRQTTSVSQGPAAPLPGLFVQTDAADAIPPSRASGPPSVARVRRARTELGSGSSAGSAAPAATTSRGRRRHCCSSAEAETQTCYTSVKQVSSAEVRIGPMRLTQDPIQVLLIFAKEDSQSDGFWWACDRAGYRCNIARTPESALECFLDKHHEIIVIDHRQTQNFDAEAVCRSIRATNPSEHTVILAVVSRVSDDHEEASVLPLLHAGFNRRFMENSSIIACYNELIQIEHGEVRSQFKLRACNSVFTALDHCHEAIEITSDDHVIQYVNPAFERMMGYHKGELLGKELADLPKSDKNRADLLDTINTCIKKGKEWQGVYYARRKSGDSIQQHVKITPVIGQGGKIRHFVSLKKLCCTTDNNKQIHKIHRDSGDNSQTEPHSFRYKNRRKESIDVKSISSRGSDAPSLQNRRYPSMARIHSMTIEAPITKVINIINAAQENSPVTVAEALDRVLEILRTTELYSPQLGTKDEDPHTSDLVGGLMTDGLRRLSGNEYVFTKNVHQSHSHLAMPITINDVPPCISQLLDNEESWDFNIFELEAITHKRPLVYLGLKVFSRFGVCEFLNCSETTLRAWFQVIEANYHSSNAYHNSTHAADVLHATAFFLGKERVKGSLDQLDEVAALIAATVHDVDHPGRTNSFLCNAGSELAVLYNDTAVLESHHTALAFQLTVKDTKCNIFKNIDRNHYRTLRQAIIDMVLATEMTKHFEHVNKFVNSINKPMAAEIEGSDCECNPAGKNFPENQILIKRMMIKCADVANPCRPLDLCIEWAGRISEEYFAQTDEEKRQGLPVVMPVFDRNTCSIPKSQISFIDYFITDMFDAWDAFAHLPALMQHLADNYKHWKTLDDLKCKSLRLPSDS
Chain of cGMP-dependent 3',5'-cyclic phosphodiesterase (O00408 whole entry): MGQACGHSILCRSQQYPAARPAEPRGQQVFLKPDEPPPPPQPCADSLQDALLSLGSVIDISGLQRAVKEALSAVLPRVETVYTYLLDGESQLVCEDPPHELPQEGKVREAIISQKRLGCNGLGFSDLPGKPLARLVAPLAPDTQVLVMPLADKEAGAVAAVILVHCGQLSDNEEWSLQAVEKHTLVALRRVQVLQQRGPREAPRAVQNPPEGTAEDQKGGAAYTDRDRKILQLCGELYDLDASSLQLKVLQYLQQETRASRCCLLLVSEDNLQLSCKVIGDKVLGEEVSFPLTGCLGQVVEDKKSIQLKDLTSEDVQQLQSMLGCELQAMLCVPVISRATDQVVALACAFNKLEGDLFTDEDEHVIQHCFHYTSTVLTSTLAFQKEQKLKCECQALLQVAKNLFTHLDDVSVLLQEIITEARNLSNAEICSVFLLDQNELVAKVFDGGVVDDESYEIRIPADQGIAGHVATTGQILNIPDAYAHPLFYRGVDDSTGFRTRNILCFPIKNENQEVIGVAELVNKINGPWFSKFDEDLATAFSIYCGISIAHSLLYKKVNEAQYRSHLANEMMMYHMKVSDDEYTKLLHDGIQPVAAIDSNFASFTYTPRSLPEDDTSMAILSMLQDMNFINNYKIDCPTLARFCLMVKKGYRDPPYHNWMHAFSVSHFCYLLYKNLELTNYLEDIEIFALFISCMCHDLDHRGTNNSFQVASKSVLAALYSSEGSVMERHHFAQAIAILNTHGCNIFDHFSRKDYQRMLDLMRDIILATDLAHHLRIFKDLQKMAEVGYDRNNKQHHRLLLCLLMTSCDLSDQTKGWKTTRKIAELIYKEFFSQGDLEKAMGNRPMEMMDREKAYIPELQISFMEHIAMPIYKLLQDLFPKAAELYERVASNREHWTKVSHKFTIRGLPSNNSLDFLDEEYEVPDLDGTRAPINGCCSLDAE

As for `COc1ccc(C2=NN(C3CCCCCC3)C(=O)[C@@H]3CC=CC[C@H]23)cc1OCCCCOc1ccc(-c2nnn[nH]2)cc1` (racemic), the pIC50 worked out at 6.9 in series [1] and 8.5 in [4]. Further, the IC50 in series [2] is 0.631 nM; in [3], 0.631 nM; in series [4], 3 nM; in series [5], 2000 nM; in [7], 2000 nM; in series [8], 6310 nM. In addition, the IC50 in series [9] is 3160 nM; in [10], 80 nM; in series [11] it was 3980 nM; in [13], 501 nM; in series [14] it was 0.501 nM; in [15], > 10000 nM. Moreover, in series [17], the IC50 is 3980 nM. In [6], this molecule yielded a solubility of 75 µM (≈ 43.9 µg/mL). Also, the CC50 in [12] was 6310 nM. Also, the concentration for a half-maximal effect (EC50) in series [16] is 20 nM.
